Measured values published in ChEMBL document CHEMBL2169846, “Design and synthesis of Pictet-Spengler condensation products that exhibit oncogenic-RAS synthetic lethality and induce non-apoptotic cell death” (Bioorg Med Chem Lett, 2012).
Activity calls are given as the source filed them. No cut-off for these calls is given here.

Legend:
[1] = Cytotoxicity against human HT1299 cells after 48 hrs by alamar blue assay; format: functional; details: HT1299, 48 h, read-out: LC50 (the source's name)
[2] = system: E3 ubiquitin-protein ligase Mdm2 (Homo sapiens), Q00987 [C464A]; assay: Inhibition of Mdm2 C464A mutant at 20 ug/mL after 2 hrs by cell-based luciferase assay
RKO = assay: Cytotoxicity against human RKO cells after 48 hrs by alamar blue assay; format: functional; details: read-out: LC50 (the source's name)
[3] = Cytotoxicity against human BJeLR cells expressing RAS G12V mutant after 48 hrs by alamar blue assay; format: functional, cell-based; details: read-out: LC50 (the source's name)
MCF7 = assay: Cytotoxicity against human MCF7 cells after 48 hrs by alamar blue assay; format: functional; details: MCF7, 48 h, read-out: LC50 (the source's name)
HT-1080 = assay: Cytotoxicity against human HT1080 cells after 48 hrs by alamar blue assay; format: functional; details: HT-1080, 48 h, read-out: LC50 (the source's name)
[4] = target: E3 ubiquitin-protein ligase Mdm2 (Homo sapiens) (UniProt Q00987); assay: Inhibition of wild type Mdm2 at 20 ug/mL after 2 hrs by cell-based luciferase assay
U2OS = assay: Cytotoxicity against human U2OS cells after 48 hrs by alamar blue assay; format: functional; details: read-out: LC50 (the source's name)
BJeH [5] = assay: Cytotoxicity against human BJeH cells expressing wild type RAS at 20 ug/mL after 48 hrs by alamar blue assay; format: functional, cell-based
BJeLR [6] = assay: Cytotoxicity against human BJeLR cells expressing RAS G12V mutant at 20 ug/mL after 48 hrs by alamar blue assay; format: functional, cell-based
BJeH [7] = assay: Cytotoxicity against human BJeH cells expressing wild type RAS at 1 uM after 24 hrs by trypan blue staining; format: functional, cell-based
BJeLR [8] = assay: Cytotoxicity against human BJeLR cells expressing RAS G12V mutant at 1 uM after 24 hrs by trypan blue staining; format: functional, cell-based
[9] = Cytotoxicity against human BJeH cells expressing wild type RAS after 48 hrs by alamar blue assay; format: functional, cell-based; details: read-out: LC50 (the source's name)
BJeLR [10] = assay: Induction of apoptosis in human BJeLR cells expressing RAS G12V mutant assessed as caspase 3 activation after 28 hrs by Apo-One assay; format: functional, cell-based
Procedure, shortened: (§1)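 BJ-TERT and BJ-TERT/LT/ST/RAS(V12) cells given compound as a two-fold, 14-point dilution series for 28 h. Alamar blue then added for viability, and caspase 3/7 activation detected by Apo-ONE in the same wells.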

BJeLR [11] = assay: Induction of apoptosis in human BJeLR cells expressing RAS G12V mutant assessed as caspase 7 activation after 28 hrs by Apo-One assay; format: functional, cell-based; procedure, shortened: as §1
BJeH [12] = assay: Induction of apoptosis in human BJeH cells expressing wild type RAS assessed as caspase 3 activation after 28 hrs by Apo-One assay; format: functional, cell-based; procedure, shortened: as §1
BJeH [13] = assay: Induction of apoptosis in human BJeH cells expressing wild type RAS assessed as caspase 7 activation after 28 hrs by Apo-One assay; format: functional, cell-based; procedure, shortened: as §1

E3 ubiquitin-protein ligase Mdm2 (Homo sapiens), Q00987 [C464A], sequence (Q00987 whole entry C464A): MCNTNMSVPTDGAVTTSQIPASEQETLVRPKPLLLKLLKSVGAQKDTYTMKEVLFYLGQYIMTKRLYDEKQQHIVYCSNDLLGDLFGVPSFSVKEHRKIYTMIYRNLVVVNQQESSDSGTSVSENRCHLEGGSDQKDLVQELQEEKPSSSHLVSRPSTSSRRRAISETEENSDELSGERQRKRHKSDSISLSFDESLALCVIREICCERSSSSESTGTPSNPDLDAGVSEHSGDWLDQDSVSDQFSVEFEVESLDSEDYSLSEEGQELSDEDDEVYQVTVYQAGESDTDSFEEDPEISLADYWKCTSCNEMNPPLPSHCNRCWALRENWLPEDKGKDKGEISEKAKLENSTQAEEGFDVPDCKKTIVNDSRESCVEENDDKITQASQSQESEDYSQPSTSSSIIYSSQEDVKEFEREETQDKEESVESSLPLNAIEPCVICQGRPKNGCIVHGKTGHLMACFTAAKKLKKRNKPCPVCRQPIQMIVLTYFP
E3 ubiquitin-protein ligase Mdm2 (Homo sapiens), sequence (Q00987 whole entry, looked up): as the sequence (Q00987 whole entry C464A) above, with A464C counted along it

SMILES: CC(CC1C(=O)N(C)C(=O)N(C)C1=O)C1c2c(c3ccccc3n2C(=O)OC(C)(C)C)CCN1C(=O)OC(C)(C)C (stereo unspecified)
- CC50 [1]: 16.9 µM
- inhibition [2]: inactive
- CC50 (RKO): 11.4 µM
- CC50 [3]: 35.2 µM
- CC50 (MCF7): 9.8 µM
- CC50 (HT-1080): 14.6 µM
- inhibition [4]: inactive
- CC50 (U2OS): 12.1 µM
- Activity (BJeH [5]): inactive

SMILES: CC(C=O)C1c2c(c3ccccc3n2C(=O)OC(C)(C)C)CCN1C(=O)OC(C)(C)C (stereo unspecified)
- CC50 [1]: 46.7 µM
- inhibition [2]: inactive
- CC50 (RKO): 7.7 µM
- CC50 [3]: 46.7 µM
- CC50 (MCF7): 11.4 µM
- CC50 (HT-1080): 13.7 µM
- inhibition [4]: inactive
- CC50 (U2OS): 10 µM
- Activity (BJeH [5]): inactive

SMILES: CCOC(=O)C(C)C1c2[nH]c3ccccc3c2CCN1C(=O)OC(C)(C)C (stereo unspecified)
- CC50 [1]: 53.7 µM
- inhibition [2]: inactive
- CC50 (RKO): 27.9 µM
- CC50 (MCF7): 23.6 µM
- CC50 (HT-1080): 53.7 µM
- inhibition [4]: inactive
- Activity (BJeLR [6]): inactive
- CC50 (U2OS): 53.7 µM
- Activity (BJeH [5]): inactive

SMILES: CN[C@@H]1C[C@H]2O[C@@](C)([C@@H]1OC)n1c3ccccc3c3c4c(c5c6ccccc6n2c5c31)C(=O)NC4
- Activity (BJeH [7]): Active
- Activity (BJeLR [8]): Active

SMILES: CC(CO)C1c2[nH]c3ccccc3c2CCN1C(=O)OC(C)(C)C (stereo unspecified)
- CC50 [1]: 24.8 µM
- inhibition [2]: inactive
- CC50 (RKO): 16 µM
- CC50 (MCF7): 22.1 µM
- CC50 (HT-1080): 46 µM
- inhibition [4]: inactive
- Activity (BJeLR [6]): inactive
- CC50 (U2OS): 17.8 µM
- CC50 [9]: 60.7 µM

SMILES: CN1C(=O)C(C2NCCc3c2[nH]c2ccccc32)C(=O)N(C)C1=O (stereo unspecified)
- CC50 [1]: 32.8 µM
- Activity (BJeLR [10]): Active
- inhibition [2]: inactive
- CC50 (RKO): 30.9 µM
- Activity (BJeLR [11]): Active
- CC50 [3]: 23.3 µM
- Activity (BJeH [12]): Active
- CC50 (MCF7): 31.2 µM
- Activity (BJeH [13]): Active
- CC50 (HT-1080): 16.5 µM
- inhibition [4]: inactive
- CC50 (U2OS): 29.4 µM
- CC50 [9]: 32.2 µM
